Inconclusive results are not listed.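 How the source made its calls, unless noted: active means viability at or below 27.92% in each of two runs, the all-compound median minus 4 SD; inconclusive means no clear call, values can overlap the other calls; inactive means the rest.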
What was measured:
[1] = S. cerevisiae growth inhibition in permissive medium (OD615), pilot counter-assay for S. cerevisiae lifespan shortening project, permissive growth control (AID 705;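 active means growth inhibition above 25% in both replicates, a cutoff set 3 SD above the mean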); details: OD615, 24 h, at 10 µM, hits give high values
Procedure, shortened: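 Test system: Saccharomyces cerevisiae strain carrying genetically modified DeaD replicative-lifespan system; buffer or medium: SC raffinose/galactose permissive medium; dosing: one dose 10 µM, DMSO 0.25% final; times: 24 h exposure, 30 °C; measured by: OD at 615 nm; read-out basis: growth inhibition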

[2] = S. cerevisiae growth inhibition in restrictive medium, OD615, pilot screen, restrictive growth control, yeast lifespan reduction project (AID 706;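 active means growth inhibition above a set limit, 3 SD over mean compound inhibition, in both replicates, cut at about 43% in these data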;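 further: modified DeaD lifespan yeast strain shifted to restrictive glucose medium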); details: OD615, 48 h, at 10 µM, hits give high values
Procedure, shortened: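 material = engineered S. cerevisiae DeaD strain | buffer or medium = glucose-based CSMM-D restrictive medium | dosing = one concentration, 10 µM final, 0.25% DMSO | schedule = 4 h pre-growth plus 48 h compound exposure, 30 °C | detection = OD615 absorbance reading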

[3] = doxorubicin toxicity protection in MRP-1 cells – H69AR cells, CellTiter-Glo, duplicate, MRP-1 activator project, pilot screen (AID 807;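 active means viability increase at or above a cutoff of the median across tested compounds plus 3 SD, cut at about 8.5% in these data, passing the limit was not always enough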;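 further: compound pretreatment 18-22 h then 72 h combined with doxorubicin; 0% = doxorubicin alone and 100% = vehicle without doxorubicin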); details: H69AR viability with doxorubicin, CellTiter-Glo luminescence; at 10 µM; hits give high values
[4] = viability of HCT116 without oncogenic beta-catenin – human colon tumor cells, pilot screen (AID 823;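 active means cell viability at or below a set limit in both duplicate runs, the limit being the all-compound median minus 4 SD, cut at about 23% in these data, passing the limit was not always enough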;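 further: 0% = wells killed by 20 µM Hyamine and 100% = untreated DMSO cell wells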); details: HCT116 beta-catenin knockout viability, CellTiter-Glo, 60 h; at 10 µM; hits give low values
[5] = viability of PTEN-null HCT116 cells – cell-based, HCT116 clonal line, CellTiter-Glo, pilot screen (AID 824); details: HCT116 PTEN-deleted viability, 60 h, at 10 µM, hits give low values;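 further: 0% = 20 µM Hyamine control and 100% = vehicle cell control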
[6] = RAM pathway blockade in budding yeast – dse1pr::URA3 reporter, 5-FOA selection, pilot screen (AID 869;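 active means inhibition over a set limit, the all-compound mean plus 3 SD, in both replicate runs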;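 further: 0% = DMSO wells with no growth and 100% = 10 µM 1-NA-PP1 with full growth; RAM network block rescues cells from 5-FOA so hits raise OD615 growth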); details: S. cerevisiae dse1pr::URA3 5-FOA growth, OD615, 2 d; at 10 µM; hits give high values; strain carries analog-sensitive mutant Cbk1 kinase
[7] = RAM signaling pathway blockade in yeast – S. cerevisiae, Pdr1DBD-CYC8 efflux-inhibited sensitized strain, primary screen (AID 1298;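 active means RAM network inhibition above 8.4% in each of two replicates, 3 SD over the compound average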;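 further: 0% = DMSO untreated cells without growth and 100% = 10 µM 1-NA-PP1 full growth; higher means more yeast growth rescued from 5-FOA killing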); details: S. cerevisiae cbk1-as DSE1-URA3 strain, 5-FOA growth OD615, 2 d; at 50 µM; hits give high values

COc1ccc(NC(=O)C(CC(=O)O)Cc2ccccc2)cc1 (stereo not given)
inactive: growth inhibition [1] -17% | growth inhibition [2] -9.36% | viability increase [3] -0.09% | viability [4] 102% | viability [5] 97.9% | inhibition [6] 1.62% | RAM network inhibition [7] 5.61%

Cc1ccc2oc(Nc3nc(C)cc(C)n3)nc2c1
inactive: growth inhibition [1] -6.34% | growth inhibition [2] 13.1% | viability increase [3] 0.49% | viability [4] 102% | viability [5] 94.8% | inhibition [6] 1.01% | RAM network inhibition [7] 0.61%

COc1cccc(-n2c(Cc3cc(=O)[nH]c(=O)[nH]3)nnc2SCC(=O)NC2CCCC2)c1
inactive: growth inhibition [1] -6.3% | growth inhibition [2] 8.16% | viability increase [3] -0.03% | viability [4] 101% | viability [5] 101% | inhibition [6] 2.87% | RAM network inhibition [7] -1.25%

COc1ccc(CCNc2nc(=O)[nH]nc2C)cc1OC
inactive: growth inhibition [1] -14.6% | growth inhibition [2] -16.5% | viability increase [3] -1.65% | viability [4] 96% | viability [5] 96.5% | inhibition [6] 2.62% | RAM network inhibition [7] 0.16%

O=C1Nc2ccccc2C(O)(C(=O)NCc2ccco2)N1c1ccc(Cl)cc1 (stereo not given)
inactive: growth inhibition [1] -7.58% | growth inhibition [2] -16.5% | viability increase [3] -4.11% | viability [4] 98.6% | viability [5] 94.5% | inhibition [6] 1.98% | RAM network inhibition [7] 4.83%

O=C(NCCCN1CCOCC1)c1ccc(CS(=O)(=O)c2ccc(Br)cc2)o1
inactive: growth inhibition [1] -9.31% | growth inhibition [2] -11% | viability increase [3] -0.56% | viability [4] 99.8% | viability [5] 96.2% | inhibition [6] 2.23% | RAM network inhibition [7] 3.6%

COc1cccc(NC(=O)CSc2nnc(-c3ccc(C)cc3)o2)c1
inactive: growth inhibition [1] -10.3% | growth inhibition [2] -11.9% | viability increase [3] -0.97% | viability [4] 93.9% | viability [5] 93.8% | inhibition [6] 2.13% | RAM network inhibition [7] 4%

Cc1cccc(-c2noc(CCc3ccccc3)n2)c1
inactive: growth inhibition [1] -13.3% | growth inhibition [2] -12% | viability increase [3] 0.39% | viability [4] 102% | viability [5] 98.1% | inhibition [6] 1.13% | RAM network inhibition [7] 2.14%

CCn1c(SCC(=O)Nc2ccccc2C(=O)OC)nc2c1c(=O)n(C)c(=O)n2C
inactive: growth inhibition [1] -6.03% | growth inhibition [2] -4.93% | viability increase [3] -3.55% | viability [4] 92% | viability [5] 86.6% | inhibition [6] 3.68% | RAM network inhibition [7] 5.2%

O=C(COC(=O)c1ccc(Br)o1)Nc1nc2ccccc2s1
inactive: growth inhibition [1] -11.2% | growth inhibition [2] -4.01% | viability increase [3] -4.65% | viability [4] 90.5% | viability [5] 87.8% | inhibition [6] 0.75% | RAM network inhibition [7] 1.88%

CNC(=O)c1cc2cc(OC)ccc2n1CCN(C)C
inactive: growth inhibition [1] -8.87% | growth inhibition [2] -16.4% | viability increase [3] -3.65% | viability [4] 92% | viability [5] 87.2% | inhibition [6] 2.31% | RAM network inhibition [7] 6.18%

O=C(CC1SC(=Nc2ccccc2)N(CCCCO)C1=O)NCc1ccccc1 (stereo not given)
inactive: growth inhibition [1] -5.1% | growth inhibition [2] -5.89% | viability increase [3] -2.74% | viability [4] 89.5% | viability [5] 86.4% | inhibition [6] 0.065% | RAM network inhibition [7] 5.21%

CCc1nnc(NC(=O)CSc2nccn2-c2cc(C)cc(C)c2)s1
inactive: growth inhibition [1] 3.21% | growth inhibition [2] 23% | viability increase [3] -6.31% | viability [4] 86.2% | viability [5] 75.8% | inhibition [6] 0.195% | RAM network inhibition [7] -1.37%

O=C(C1CCCN(c2nnc(-n3cccc3)s2)C1)N1CCN(c2ccccc2)CC1 (stereo not given)
inactive: growth inhibition [1] -4% | growth inhibition [2] -4.55% | viability increase [3] -1.11% | viability [4] 88.9% | viability [5] 86.5% | inhibition [6] 0.485% | RAM network inhibition [7] 1.12%

Cc1ccc(OCCn2c(C)c(/C=N/n3cnnc3)c3ccccc32)cc1
inactive: growth inhibition [1] 8.46% | growth inhibition [2] 22.9% | viability increase [3] -6.55% | viability [4] 81.5% | viability [5] 76% | inhibition [6] 0.8% | RAM network inhibition [7] 1.89%

COc1cccc(C2NC(C)(C(=O)O)C3C(=O)N(C(C)C)C(=O)C23)c1O (stereo not given)
inactive: growth inhibition [1] 2.59% | growth inhibition [2] 1.56% | viability increase [3] -1.19% | viability [4] 91.5% | viability [5] 91.3% | inhibition [6] 1.82% | RAM network inhibition [7] 2.7%

CN1CCN(C(=O)C2CCC(CNS(=O)(=O)c3cccc4cccnc34)CC2)CC1 (stereo not given)
inactive: growth inhibition [1] 4.4% | growth inhibition [2] 2.39% | viability increase [3] -0.86% | viability [4] 99% | viability [5] 100% | inhibition [6] 1.58% | RAM network inhibition [7] 0.46%

N#Cc1ccc(CSCC(=O)O)cc1
inactive: growth inhibition [1] -10.3% | growth inhibition [2] -2.01% | viability increase [3] 1.1% | viability [4] 97.4% | viability [5] 107% | inhibition [6] 2.8% | RAM network inhibition [7] 4.42%

CCOC(=O)C1CCCCN1C(=O)CCc1c(C)nc2cc(-c3ccccc3)nn2c1C (stereo not given)
inactive: growth inhibition [1] 4.13% | growth inhibition [2] -4.46% | viability increase [3] 1.11% | viability [4] 52.9% | viability [5] 78% | inhibition [6] 1.38% | RAM network inhibition [7] -2.1%

COc1ccc(C(=O)C(OC(=O)CNC(=O)c2ccco2)c2ccccc2)cc1 (stereo not given)
inactive: growth inhibition [1] -11.8% | growth inhibition [2] 3.51% | viability increase [3] -3.65% | viability [4] 100% | viability [5] 102% | inhibition [6] 1.49% | RAM network inhibition [7] 2.66%

CN1CCN(S(=O)(=O)c2cccc(S(=O)(=O)c3ccc(Cl)c(Cl)c3)c2)CC1
inactive: growth inhibition [1] -1.71% | growth inhibition [2] -7.33% | viability increase [3] -2.58% | viability [4] 91.1% | viability [5] 83.7% | inhibition [6] 0.59% | RAM network inhibition [7] 4.5%

CCc1ccc(NS(=O)(=O)c2cc(OC)ccc2OC)cc1
inactive: growth inhibition [1] -3.06% | growth inhibition [2] -9.52% | viability increase [3] -3.77% | viability [4] 66.6% | viability [5] 58.3% | inhibition [6] 0.68% | RAM network inhibition [7] 1.9%

C/C(N)=C(/C#N)C(=O)CSc1n[nH]c(-c2ccccc2Br)n1
inactive: growth inhibition [1] -8.32% | growth inhibition [2] 8.69% | viability increase [3] 2.73% | viability [4] 110% | viability [5] 105% | inhibition [6] -0.48% | RAM network inhibition [7] -1.02%

COc1ccc(C(=O)Oc2ccc3c(c2)OCO3)cc1OC
inactive: growth inhibition [1] -6.54% | growth inhibition [2] -4.45% | viability increase [3] -0.06% | viability [4] 85.9% | viability [5] 100% | inhibition [6] 1.68% | RAM network inhibition [7] 3.32%

CN(C)C=NC(=O)/C(C#N)=C1\CCc2ccccc2N1
inactive: growth inhibition [1] -9.21% | growth inhibition [2] -2.15% | viability increase [3] -2.2% | viability [4] 95.2% | viability [5] 92.5% | inhibition [6] 0.705% | RAM network inhibition [7] 6.77%

Cc1ccccc1NC(=O)CC1SC(=NC2CCCCC2)NC1=O (stereo not given)
inactive: growth inhibition [1] -3.83% | growth inhibition [2] -12% | viability increase [3] -0.62% | viability [4] 102% | viability [5] 101% | inhibition [6] 1.62% | RAM network inhibition [7] 0.66%

COc1ccc(C2C(C(=O)Nc3cccnc3)=C(C)Nc3nc(-c4ccco4)nn32)cc1 (stereo not given)
inactive: growth inhibition [1] 4.86% | growth inhibition [2] -9.13% | viability increase [3] -1.69% | viability [4] 108% | viability [5] 104% | inhibition [6] 0.55% | RAM network inhibition [7] 2.07%

CCN1CCN(c2ncnc3c2sc(=S)n3-c2ccccc2)CC1
inactive: growth inhibition [1] 8.5% | growth inhibition [2] 11.5% | viability increase [3] -3.4% | viability [4] 85.4% | viability [5] 84.9% | inhibition [6] 1.73% | RAM network inhibition [7] -0.06%

O=C(NCc1ccccc1)c1ccc(/C=N/O)nc1
inactive: growth inhibition [1] -17.6% | growth inhibition [2] -5.67% | viability increase [3] -0.06% | viability [4] 98.2% | viability [5] 106% | inhibition [6] 2.25% | RAM network inhibition [7] 6.66%

Cc1ccc(NS(=O)(=O)c2cc(C(=O)O)ccc2Cl)cc1
inactive: growth inhibition [1] -5.58% | growth inhibition [2] -5.51% | viability increase [3] -1.55% | viability [4] 100% | viability [5] 95.2% | inhibition [6] 1.16% | RAM network inhibition [7] 7.99%

CC(C)n1c(C(O)c2ccc3c(c2)OCO3)nc2ccccc21 (stereo not given)
inactive: growth inhibition [1] -1.25% | growth inhibition [2] 0.5% | viability increase [3] 0.4% | viability [4] 94.8% | viability [5] 90.9% | inhibition [6] 0.905% | RAM network inhibition [7] 2.89%

CCN1C(=O)c2cccc3c(NC(=O)c4ccc(S(=O)(=O)N5CCOCC5)cc4)ccc1c23
inactive: growth inhibition [1] 14.5% | growth inhibition [2] 3.86% | viability increase [3] -6.36% | viability [4] 65.6% | viability [5] 65.8% | inhibition [6] 1.11% | RAM network inhibition [7] 2.6%

O=C(NCCN1CCN(c2ccccc2F)CC1)C1CCCN(S(=O)(=O)c2cnc[nH]2)C1 (stereo not given)
inactive: growth inhibition [1] 5.84% | growth inhibition [2] 3.21% | viability increase [3] -1.19% | viability [4] 104% | viability [5] 98% | inhibition [6] 2.38% | RAM network inhibition [7] 0.68%

COC(=O)C1=C(C)Nc2nc(-c3ccccc3)nn2C1c1ccc(C)o1 (stereo not given)
inactive: growth inhibition [1] -4.19% | growth inhibition [2] 12.3% | viability increase [3] -4.23% | viability [4] 78.3% | viability [5] 76.1% | inhibition [6] 2.19% | RAM network inhibition [7] 1.2%

COc1cc2[nH]c(=O)n(CCCCCC(=O)NCCCN3CCC(C)CC3)c(=O)c2cc1OC
inactive: growth inhibition [1] -13.8% | growth inhibition [2] -6.3% | viability increase [3] -0.8% | viability [4] 93.8% | viability [5] 101% | inhibition [6] 1.68% | RAM network inhibition [7] 2.66%
